Experimental data taken from ChEMBL document CHEMBL3784971, “Synthesis, characterization, antimicrobial and biofilm inhibitory studies of new esterquats” (Bioorg Med Chem Lett, 2016).
≈ marks a conversion by molar mass, not a printed value. Blank lines part the entries; values can stand above or below the compound they belong to. Calls of active or inactive are those of the source. The rule behind the calls is not given here.

What was measured:
Staphylococcus aureus [1] = assay: Antimicrobial activity against Staphylococcus aureus MTCC 96 assessed as growth inhibition after 24 hrs by agar well diffusion method; type: functional; conditions: MTCC 96, 24 h
Bacillus subtilis [2] = assay: Antimicrobial activity against Bacillus subtilis MTCC 121 assessed as growth inhibition after 24 hrs by agar well diffusion method; type: functional; conditions: MTCC 121, 24 h
Staphylococcus aureus [3] = assay: Antimicrobial activity against Staphylococcus aureus MLS16 MTCC 2940 assessed as growth inhibition after 24 hrs by agar well diffusion method; type: functional; conditions: MLS16 MTCC 2940, 24 h
Micrococcus luteus [4] = assay: Antimicrobial activity against Micrococcus luteus MTCC 2470 assessed as growth inhibition after 24 hrs by agar well diffusion method; type: functional; conditions: MTCC 2470, 24 h
Raoultella planticola [5] = assay: Antimicrobial activity against Klebsiella planticola MTCC 530 assessed as growth inhibition after 24 hrs by agar well diffusion method; type: functional; conditions: MTCC 530, 24 h
Escherichia coli [6] = assay: Antimicrobial activity against Escherichia coli MTCC 739 assessed as growth inhibition after 24 hrs by agar well diffusion method; type: functional; conditions: MTCC 739, 24 h
Pseudomonas aeruginosa = assay: Antimicrobial activity against Pseudomonas aeruginosa MTCC 2453 assessed as growth inhibition after 24 hrs by agar well diffusion method; type: functional; conditions: MTCC 2453, 24 h
Staphylococcus aureus [7] = assay: Bactericidal activity against Staphylococcus aureus MTCC 96 after 24 hrs by serial dilution method; type: functional; conditions: MTCC 96, 24 h
Bacillus subtilis [8] = assay: Bactericidal activity against Bacillus subtilis MTCC 121 after 24 hrs by serial dilution method; type: functional; conditions: MTCC 121, 24 h
Staphylococcus aureus [9] = assay: Bactericidal activity against Staphylococcus aureus MLS16 MTCC 2940 after 24 hrs by serial dilution method; type: functional; conditions: MLS16 MTCC 2940, 24 h
Micrococcus luteus [10] = assay: Bactericidal activity against Micrococcus luteus MTCC 2470 after 24 hrs by serial dilution method; type: functional; conditions: MTCC 2470, 24 h
Raoultella planticola [11] = assay: Bactericidal activity against Klebsiella planticola MTCC 530 after 24 hrs by serial dilution method; type: functional; conditions: MTCC 530, 24 h
Escherichia coli [12] = assay: Bactericidal activity against Escherichia coli MTCC 739 after 24 hrs by serial dilution method; type: functional; conditions: MTCC 739, 24 h
Bacillus subtilis [13] = assay: Antibiofilm activity against Bacillus subtilis MTCC 121 after 24 hrs by crystal violet staining based assay; type: functional, organism-based; conditions: MTCC 121, 24 h
Method in brief: (§1)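 Biofilm inhibition tested for amine esters and esterquats. IC50 values (µg/mL) are the mean of three determinations, with ciprofloxacin as reference.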

Staphylococcus aureus [14] = assay: Antibiofilm activity against Staphylococcus aureus MLS16 MTCC 2940 after 24 hrs by crystal violet staining based assay; type: functional, organism-based; conditions: MLS16 MTCC 2940, 24 h; method in brief: as §1
Micrococcus luteus [15] = assay: Antibiofilm activity against Micrococcus luteus MTCC 2470 after 24 hrs by crystal violet staining based assay; type: functional, organism-based; conditions: MTCC 2470, 24 h; method in brief: as §1
Staphylococcus aureus [16] = assay: Bactericidal activity against Staphylococcus aureus MLS16 MTCC 2940 assessed as increase in intracellular ROS accumulation in at 0.5 to 2 ug/mL after 24 hrs by DCFHDA staining based fluorometric assay; type: functional, organism-based
Method in brief: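 Intracellular ROS measured in cells of mature biofilms using the general ROS fluorescent probe 2′,7′-dichlorofluorescein-diacetate (DCFH-DA), read as increase in fluorescence. Sessile cells and the supernatant were measured separately.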

Candida albicans [17] = assay: Antimicrobial activity against Candida albicans MTCC 3017 assessed as growth inhibition after 24 hrs by agar well diffusion method; type: functional; conditions: MTCC 3017, 24 h
Candida albicans [18] = assay: Antimicrobial activity against Candida albicans MTCC 183 assessed as growth inhibition after 24 hrs by agar well diffusion method; type: functional; conditions: MTCC 183, 24 h
Candida albicans [19] = assay: Antimicrobial activity against Candida albicans MTCC 227 assessed as growth inhibition after 24 hrs by agar well diffusion method; type: functional; conditions: MTCC 227, 24 h
Candida albicans [20] = assay: Antimicrobial activity against Candida albicans MTCC 854 assessed as growth inhibition after 24 hrs by agar well diffusion method; type: functional; conditions: MTCC 854, 24 h
Candida albicans [21] = assay: Antimicrobial activity against Candida albicans MTCC 1637 assessed as growth inhibition after 24 hrs by agar well diffusion method; type: functional; conditions: MTCC 1637, 24 h
Candida albicans [22] = assay: Antimicrobial activity against Candida albicans MTCC 3018 assessed as growth inhibition after 24 hrs by agar well diffusion method; type: functional; conditions: MTCC 3018, 24 h
Candida albicans [23] = assay: Antimicrobial activity against Candida albicans MTCC 3958 assessed as growth inhibition after 24 hrs by agar well diffusion method; type: functional; conditions: MTCC 3958, 24 h
Candida albicans [24] = assay: Antimicrobial activity against Candida albicans MTCC 4748 assessed as growth inhibition after 24 hrs by agar well diffusion method; type: functional; conditions: MTCC 4748, 24 h
Candida albicans [25] = assay: Antimicrobial activity against Candida albicans MTCC 7315 assessed as growth inhibition after 24 hrs by agar well diffusion method; type: functional; conditions: MTCC 7315, 24 h
Candida parapsilosis [26] = assay: Antimicrobial activity against Candida parapsilosis MTCC 1744 assessed as growth inhibition after 24 hrs by agar well diffusion method; type: functional; conditions: Lodderomyces parapsilosis, MTCC 1744, 24 h
[Candida] aaseri [27] = Antimicrobial activity against Candida aaseri MTCC 1962 assessed as growth inhibition after 24 hrs by agar well diffusion method; type: functional; conditions: Yamadazyma aaseri, MTCC 1962, 24 h
Nakaseomyces glabratus [28] = assay: Antimicrobial activity against Candida glabrata MTCC 3019 assessed as growth inhibition after 24 hrs by agar well diffusion method; type: functional; conditions: MTCC 3019, 24 h
Pichia kudriavzevii [29] = assay: Antimicrobial activity against Candida krusei MTCC 3020 assessed as growth inhibition after 24 hrs by agar well diffusion method; type: functional; conditions: MTCC 3020, 24 h
Pichia sporocuriosa [30] = assay: Antimicrobial activity against Issatchenkia hanoiensis MTCC 4755 assessed as growth inhibition after 24 hrs by agar well diffusion method; type: functional; conditions: MTCC 4755, 24 h
Candida albicans [31] = assay: Fungicidal activity against Candida albicans MTCC 3017 after 24 hrs by serial dilution method; type: functional; conditions: MTCC 3017, 24 h
Candida albicans [32] = assay: Fungicidal activity against Candida albicans MTCC 183 after 24 hrs by serial dilution method; type: functional; conditions: MTCC 183, 24 h
Candida albicans [33] = assay: Fungicidal activity against Candida albicans MTCC 227 after 24 hrs by serial dilution method; type: functional; conditions: MTCC 227, 24 h
Candida albicans [34] = assay: Fungicidal activity against Candida albicans MTCC 854 after 24 hrs by serial dilution method; type: functional; conditions: MTCC 854, 24 h
Candida albicans [35] = assay: Fungicidal activity against Candida albicans MTCC 1637 after 24 hrs by serial dilution method; type: functional; conditions: MTCC 1637, 24 h
Candida albicans [36] = assay: Fungicidal activity against Candida albicans MTCC 3018 after 24 hrs by serial dilution method; type: functional; conditions: MTCC 3018, 24 h
Candida albicans [37] = assay: Fungicidal activity against Candida albicans MTCC 3958 after 24 hrs by serial dilution method; type: functional; conditions: MTCC 3958, 24 h
Candida albicans [38] = assay: Fungicidal activity against Candida albicans MTCC 4748 after 24 hrs by serial dilution method; type: functional; conditions: MTCC 4748, 24 h
Candida albicans [39] = assay: Fungicidal activity against Candida albicans MTCC 7315 after 24 hrs by serial dilution method; type: functional; conditions: MTCC 7315, 24 h
Candida parapsilosis [40] = assay: Fungicidal activity against Candida parapsilosis MTCC 1744 after 24 hrs by serial dilution method; type: functional; conditions: Lodderomyces parapsilosis, MTCC 1744, 24 h
[Candida] aaseri [41] = Fungicidal activity against Candida aaseri MTCC 1962 after 24 hrs by serial dilution method; type: functional; conditions: Yamadazyma aaseri, MTCC 1962, 24 h
Nakaseomyces glabratus [42] = assay: Fungicidal activity against Candida glabrata MTCC 3019 after 24 hrs by serial dilution method; type: functional; conditions: MTCC 3019, 24 h
Pichia kudriavzevii [43] = assay: Fungicidal activity against Candida krusei MTCC 3020 after 24 hrs by serial dilution method; type: functional; conditions: MTCC 3020, 24 h
Pichia sporocuriosa [44] = assay: Fungicidal activity against Issatchenkia hanoiensis MTCC 4755 after 24 hrs by serial dilution method; type: functional; conditions: MTCC 4755, 24 h
Staphylococcus aureus [45] = assay: Antibiofilm activity against Staphylococcus aureus MTCC 96 after 24 hrs by crystal violet staining based assay; type: functional, organism-based; conditions: MTCC 96, 24 h; method in brief: as §1

SMILES: O=C(O)c1cn(C2CC2)c2cc(N3CCNCC3)c(F)cc2c1=O [CIPROFLOXACIN]
- MIC (Staphylococcus aureus [1]): 0.9 µg/mL (≈ 2.72 µM)
- MIC (Bacillus subtilis [2]): 0.9 µg/mL (≈ 2.72 µM)
- MIC (Staphylococcus aureus [3]): 0.9 µg/mL (≈ 2.72 µM)
- MIC (Micrococcus luteus [4]): 0.9 µg/mL (≈ 2.72 µM)
- MIC (Raoultella planticola [5]): 0.9 µg/mL (≈ 2.72 µM)
- MIC (Escherichia coli [6]): 0.9 µg/mL (≈ 2.72 µM)
- MIC (Pseudomonas aeruginosa): 0.9 µg/mL (≈ 2.72 µM)
- MBC (Staphylococcus aureus [7]): 1.9 µg/mL (≈ 5.73 µM)
- MBC (Bacillus subtilis [8]): 0.9 µg/mL (≈ 2.72 µM)
- MBC (Staphylococcus aureus [9]): 0.9 µg/mL (≈ 2.72 µM)
- MBC (Micrococcus luteus [10]): 1.9 µg/mL (≈ 5.73 µM)
- MBC (Raoultella planticola [11]): 1.9 µg/mL (≈ 5.73 µM)
- MBC (Escherichia coli [12]): 1.9 µg/mL (≈ 5.73 µM)
- IC50 (Bacillus subtilis [13]): 0.5 µg/mL (≈ 1.51 µM)
- IC50 (Staphylococcus aureus [14]): 0.4 µg/mL (≈ 1.21 µM)
- IC50 (Micrococcus luteus [15]): 0.6 µg/mL (≈ 1.81 µM)
- Activity (Staphylococcus aureus [16]): Active

- MIC (Staphylococcus aureus [1]): 3.9 µg/mL
- MIC (Bacillus subtilis [2]): 7.8 µg/mL
- MIC (Staphylococcus aureus [3]): 7.8 µg/mL
- MIC (Micrococcus luteus [4]): 3.9 µg/mL
- MIC (Escherichia coli [6]): > 125 µg/mL
- MIC (Pseudomonas aeruginosa): > 125 µg/mL
- MIC (Candida albicans [17]): 15.6 µg/mL
- MIC (Candida albicans [18]): 31.2 µg/mL
- MIC (Candida albicans [19]): 15.6 µg/mL
- MIC (Candida albicans [20]): 15.6 µg/mL
- MIC (Candida albicans [21]): 31.2 µg/mL
- MIC (Candida albicans [22]): 31.2 µg/mL
- MIC (Candida albicans [23]): 31.2 µg/mL
- MIC (Candida albicans [24]): 15.6 µg/mL
- MIC (Candida albicans [25]): 15.6 µg/mL
- MIC (Candida parapsilosis [26]): 62.5 µg/mL
- MIC ([Candida] aaseri [27]): 15.6 µg/mL
- MIC (Nakaseomyces glabratus [28]): 31.2 µg/mL
- MIC (Pichia kudriavzevii [29]): 31.2 µg/mL
- MIC (Pichia sporocuriosa [30]): 31.2 µg/mL
- IC50 (Staphylococcus aureus [45]): 3.2 µg/mL
- IC50 (Bacillus subtilis [13]): 4.6 µg/mL
- IC50 (Staphylococcus aureus [14]): 4.8 µg/mL
- IC50 (Micrococcus luteus [15]): 2 µg/mL
SMILES: CCCCCCCC[N+](C)(CCCCCCCC)CCCCCCCCCCC(=O)OC.[Cl-]
- MIC (Raoultella planticola [5]): 31.2 µg/mL
- MBC (Staphylococcus aureus [7]): 15.6 µg/mL
- MBC (Bacillus subtilis [8]): 15.6 µg/mL
- MBC (Staphylococcus aureus [9]): 15.6 µg/mL
- MBC (Micrococcus luteus [10]): 7.8 µg/mL
- MBC (Raoultella planticola [11]): > 125 µg/mL
- MBC (Escherichia coli [12]): > 125 µg/mL
- MFC (Candida albicans [31]): 31.2 µg/mL
- MFC (Candida albicans [32]): 31.2 µg/mL
- MFC (Candida albicans [33]): 31.2 µg/mL
- MFC (Candida albicans [34]): 31.2 µg/mL
- MFC (Candida albicans [35]): 62.5 µg/mL
- MFC (Candida albicans [36]): 31.2 µg/mL
- MFC (Candida albicans [37]): 31.2 µg/mL
- MFC (Candida albicans [38]): 31.2 µg/mL
- MFC (Candida albicans [39]): 15.6 µg/mL
- MFC (Candida parapsilosis [40]): 31.2 µg/mL
- MFC ([Candida] aaseri [41]): 31.2 µg/mL
- MFC (Nakaseomyces glabratus [42]): 31.2 µg/mL
- MFC (Pichia kudriavzevii [43]): 31.2 µg/mL
- MFC (Pichia sporocuriosa [44]): 31.2 µg/mL
